This note sets out measurements from ChEMBL document CHEMBL2086275, “Docking studies, synthesis, characterization of some novel oxazine substituted 9-anilinoacridine derivatives and evaluation for their antioxidant and anticancer activities as topoisomerase II inhibitors” (Eur J Med Chem, 2012).

≈ marks a conversion by molar mass, not a printed value.

Holding throughout (assay type): functional
The nature of test [1]: Antioxidant activity assessed as inhibition of superoxide radical-induced NBT reduction by alkaline DMSO method.
Test [2] can be described thus: Antioxidant activity assessed as hydrogen peroxide radical scavenging activity.
A short description of test [3]: Antitumor activity against mouse DLA cells after 3 hrs by trypan blue dye exclusion assay. In short, it runs like this: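 DLA cells were grown in the peritoneal cavity of albino mice (25-30 g) by i.p. injection of 1×10^6 cells/mL. Cells were harvested on day 15, washed three times in HBSS and adjusted to 2×10^6 cells/mL. Cells were exposed to graded drug concentrations in PBS (1:1 volume) for 3 h at 37 °C, 5% CO2. Viability was counted by haemocytometer after 1:1 mixing with 0.4% trypan blue, and % inhibition and CTC50 were calculated.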

Consider `O=C(/C=C/c1ccc(Cl)cc1Cl)c1ccc(Nc2c3ccccc3nc3ccccc23)cc1`, for which the IC50 in test [1] is above 500 µg/mL; in test [2], above 1000 µg/mL.

Take `O=C(/C=C/c1cccc(Cl)c1)c1ccc(Nc2c3ccccc3nc3ccccc23)cc1`: the IC50 in test [1] was above 500 µg/mL; in test [2], above 1000 µg/mL.

For the molecule `O=C(/C=C/c1ccccc1Cl)c1ccc(Nc2c3ccccc3nc3ccccc23)cc1`, the IC50 in test [1] was above 500 µg/mL; in test [2], above 1000 µg/mL.

On to `O=C(/C=C/c1ccc([N+](=O)[O-])cc1)c1ccc(Nc2c3ccccc3nc3ccccc23)cc1`, for which the IC50 in test [1] is above 500 µg/mL; in test [2], above 1000 µg/mL.

`C/C=C/C(=O)c1ccc(Nc2c3ccccc3nc3ccccc23)cc1`: the IC50 in test [1] was above 500 µg/mL; in test [2], above 1000 µg/mL.

Consider `COc1cc(/C=C/C(=O)c2ccc(Nc3c4ccccc4nc4ccccc34)cc2)ccc1O`, for which the IC50 is above 500 µg/mL in test [1] and above 1000 µg/mL in test [2].

For the molecule `COc1ccc(/C=C/C(=O)c2ccc(Nc3c4ccccc4nc4ccccc34)cc2)cc1OC`, the IC50 in test [1] is above 500 µg/mL; in test [2], above 1000 µg/mL.

For `NC1N=C(c2ccc(Cl)cc2Cl)C=C(c2ccc(Nc3c4ccccc4nc4ccccc34)cc2)O1` (configuration not stated), the values for the IC50 in test [1] and in test [2] were 28.02 µg/mL (≈ 54.8 µM) and 20.03 µg/mL (≈ 39.2 µM), respectively. The molecule further yielded a CC50 in test [3] of 180 µg/mL (≈ 352 µM).

Turning to `NC1N=C(c2ccccc2)C=C(c2ccc(Nc3c4ccccc4nc4ccccc34)cc2)O1` (configuration not stated), the IC50 is 22.27 µg/mL (≈ 50.3 µM) in test [1] and 17.23 µg/mL (≈ 38.9 µM) in test [2]. In test [3], this molecule returned a CC50 of 425 µg/mL (≈ 960 µM).

`NC1N=C(c2ccc(Cl)cc2)C=C(c2ccc(Nc3c4ccccc4nc4ccccc34)cc2)O1` (configuration not stated): the IC50 in test [1] was found to be 68.13 µg/mL (≈ 143 µM); in test [2], 30.01 µg/mL (≈ 62.9 µM). The molecule further yielded a CC50 in test [3] of 640 µg/mL (≈ 1340 µM).

Regarding `NC1N=C(c2cccc(Cl)c2)C=C(c2ccc(Nc3c4ccccc4nc4ccccc34)cc2)O1` (configuration not stated), the IC50 is 37.43 µg/mL (≈ 78.5 µM) in test [1] and 36.01 µg/mL (≈ 75.5 µM) in test [2]. The molecule further displayed a CC50 in test [3] of 820 µg/mL (≈ 1720 µM).

On to `NC1N=C(c2ccccc2Cl)C=C(c2ccc(Nc3c4ccccc4nc4ccccc34)cc2)O1` (configuration not stated), for which the IC50 in test [1] is 32.05 µg/mL (≈ 67.2 µM); in test [2] it was 25.01 µg/mL (≈ 52.4 µM). Further, in test [3], it took 590 µg/mL (≈ 1240 µM) to reach half-maximal cytotoxicity (CC50).

Regarding `NC1N=C(c2ccc([N+](=O)[O-])cc2)C=C(c2ccc(Nc3c4ccccc4nc4ccccc34)cc2)O1` (configuration not stated), the results for the IC50 in test [1] and in test [2] were 47.5 µg/mL (≈ 97.4 µM) and 24.03 µg/mL (≈ 49.3 µM), respectively. In test [3], this molecule showed a CC50 of 725 µg/mL (≈ 1490 µM).

For the molecule `NC1N=C(c2cccc([N+](=O)[O-])c2)C=C(c2ccc(Nc3c4ccccc4nc4ccccc34)cc2)O1` (configuration not stated), the results for the IC50 in test [1] and in test [2] were 29.03 µg/mL (≈ 59.5 µM) and 12 µg/mL (≈ 24.6 µM), respectively. This molecule came in with a CC50 in test [3] of 600 µg/mL (≈ 1230 µM).

Turning to `CC1=NC(N)OC(c2ccc(Nc3c4ccccc4nc4ccccc34)cc2)=C1` (configuration not stated), the IC50 is 26.3 µg/mL (≈ 69.1 µM) in test [1] and 14.2 µg/mL (≈ 37.3 µM) in test [2]. Also, half-maximal cytotoxicity in test [3] (CC50) was put at 140 µg/mL (≈ 368 µM).

Regarding `COc1cc(C2=NC(N)OC(c3ccc(Nc4c5ccccc5nc5ccccc45)cc3)=C2)ccc1O` (configuration not stated), the IC50 in test [1] amounted to 24.02 µg/mL (≈ 49.2 µM); in test [2] it was 14.5 µg/mL (≈ 29.7 µM). The same molecule had a CC50 in test [3] of 250 µg/mL (≈ 512 µM).

Turning to `COc1ccc(C2=NC(N)OC(c3ccc(Nc4c5ccccc5nc5ccccc45)cc3)=C2)cc1OC` (configuration not stated), the values for the IC50 in test [1] and in test [2] were 28.01 µg/mL (≈ 55.7 µM) and 18.06 µg/mL (≈ 35.9 µM), respectively. In test [3], this molecule returned a CC50 of 190 µg/mL (≈ 378 µM).

In the case of `O=C(/C=C/c1ccccc1)c1ccc(Nc2c3ccccc3nc3ccccc23)cc1`, the IC50 was above 500 µg/mL in test [1] and above 1000 µg/mL in test [2].

As for `O=C(/C=C/c1cccc([N+](=O)[O-])c1)c1ccc(Nc2c3ccccc3nc3ccccc23)cc1`, the IC50 is above 500 µg/mL in test [1] and above 1000 µg/mL in test [2].

In the case of `O=C(/C=C/c1ccc(Cl)cc1)c1ccc(Nc2c3ccccc3nc3ccccc23)cc1`, the IC50 in test [1] was above 500 µg/mL; in test [2], above 1000 µg/mL.

In the case of `O=C1O[C@H]([C@@H](O)CO)C(O)=C1O` [ASCORBIC ACID], the results for the IC50 in test [1] and in test [2] were 24.77 µg/mL (≈ 141 µM) and 18.6 µg/mL (≈ 106 µM), respectively.
